S1P3 ag: S1P3 (human) receptor agonism. Q99500. S1P3 NFAT-BLA reporter cells, FRET ratio; relative to 1 µM S1P, basal subtracted. activation, % at 4.5 µM. 60,000 compounds, 0.1% hits;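 active = activation above the screen-wide mean plus 3 SD, cut at about 4.5% in these data, passing the limit was not always enough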
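Measure – % activation relative to 1 µM S1P (100%), per plate · System – stable CHO line with human S1P3, Gα16, NFAT-BLA reporter · Timing – cells plated overnight, compound 4 h 37 °C, substrate 2 h RT · Technique – fluorescent BLA substrate, ex 405 nm, em 460/535 nm ratio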
5-HT1A blocker: blocks the human serotonin 5-HT1a receptor; inhibition, % at 10 µM; P08908; 62,000 compounds, 0.68% hits; CHO 5-HT1a Ga15 NFAT-bla reporter, antagonist mode;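 active = inhibition above the mean of all tested compounds plus 3 SD, cut at about 43% in these data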;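 also: receptor stimulated by 5-CT agonist at 100 nM near EC80; beta-lactamase reporter measured by ratiometric fluorescence of a cleavable substrate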
S1P1 ag pot: activates or potentiates agonism at human S1P1 receptor | P21453 | S1P1 CRE-bla cells, forskolin, beta-lactamase FRET, potentiator mode; S1P1 agonist co-added at EC20, 2 nM; 100% = saturating reference agonist, 0% = basal | activation, % at 9.5 µM | 56,000 compounds, 0.57% hits | AID 449;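 active = activation above a cutoff set at the mean activation of all tested compounds plus 3 SD, cut at about 54% in these data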;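 also: forskolin at 4 µM as EC80 and the EC20 agonist is SEW2871; 100% = SEW2871 at its EC100 plus forskolin at EC80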
Target sequence (P21453 whole entry, looked up): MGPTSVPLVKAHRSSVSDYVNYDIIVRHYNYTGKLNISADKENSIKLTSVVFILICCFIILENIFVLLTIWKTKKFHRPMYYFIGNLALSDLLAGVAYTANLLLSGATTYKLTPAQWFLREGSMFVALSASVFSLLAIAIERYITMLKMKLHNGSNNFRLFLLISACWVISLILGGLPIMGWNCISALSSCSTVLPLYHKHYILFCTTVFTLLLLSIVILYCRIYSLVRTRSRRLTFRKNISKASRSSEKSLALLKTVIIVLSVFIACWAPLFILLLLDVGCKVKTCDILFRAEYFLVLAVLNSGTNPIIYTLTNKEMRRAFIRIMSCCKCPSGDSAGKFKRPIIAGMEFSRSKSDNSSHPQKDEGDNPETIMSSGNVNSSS
5HT1a ag: activates the human 5-HT1a serotonin receptor. CHO 5-HT1a Ga15 NFAT-bla reporter, FRET ratio; 0% basal, 100% maximal reference agonist. activation, % at 10 µM. 65,000 compounds, 0.56% hits;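 active = activation above the screen-wide mean activation plus 3 SD, cut at about 19% in these data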;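 also: 0% = DMSO wells and 100% = 5-CT at EC100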
HTR1E antagonist: antagonists of human 5-HT1E serotonin receptor; inhibition, % at 6 µM; CHO 5-HT1E Ga15 NFAT-bla reporter, FRET, antagonist; 65,000 compounds, 0.99% hits;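 active = inhibition above a set limit, the mean inhibition across every tested compound plus 3 SD, cut at about 29% in these data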;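 also: signal is the 460 over 535 nm emission ratio of beta-lactamase substrate; 0% = agonist plus DMSO wells and 100% = wells without agonist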
HTR1E agonist: 5-HT1E (human) receptor agonism; activation, % at 6 µM; 65,000 compounds, 0.69% hits; P28566; CHO 5-HT1E Ga15 NFAT-bla reporter, FRET; 0% DMSO wells, 100% control agonist wells;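 active = activation above a set limit, the screen-wide mean activation plus 3 SD, cut at about 8.5% in these data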;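 also: 100% = positive control agonist at 1 µM giving full maximal response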
The depositor's hits bear a star. Shown are actives, neighbours in structure and some others; about 2.9% of the full set was active somewhere.

CN(C)CCCN1c2ccccc2Sc2ccc(C(F)(F)F)cc21 was read as S1P3 ag -2, S1P1 ag pot 8, 5HT1a ag 2, HTR1E antagonist 17 and HTR1E agonist 12*.
CCOC(=O)CSC1=C(C#N)C(c2ccc(Cl)cc2)CC(=O)N1 (stereo unspecified) was read as S1P3 ag 0, 5-HT1A blocker 3, S1P1 ag pot -11, 5HT1a ag -1, HTR1E antagonist 19 and HTR1E agonist 1.
CCN(CC)C(=O)COc1ccc(-c2ccccc2)cc1 was read as S1P3 ag 0, 5-HT1A blocker -2, S1P1 ag pot -10, 5HT1a ag -1, HTR1E antagonist 5 and HTR1E agonist 0.
`COc1ccccc1-c1nc(-c2ccc(Br)cc2)no1` gave S1P3 ag -2, 5-HT1A blocker 14, S1P1 ag pot 78*, 5HT1a ag -4, HTR1E antagonist 6 and HTR1E agonist 0.
For CN1CCN(C(=O)c2ccc3c(c2)N(Cc2cccc(Cl)c2)C(=O)c2ccccc2S3=O)CC1 (stereo unspecified) the results were S1P3 ag 0, 5-HT1A blocker 7, S1P1 ag pot 8, 5HT1a ag -1, HTR1E antagonist -1 and HTR1E agonist 15*.
`O=S(=O)(Nc1nc2ccccc2nc1NCCN1CCOCC1)c1cccc(Cl)c1` gave S1P3 ag 0, 5-HT1A blocker -1, S1P1 ag pot -1, 5HT1a ag -1, HTR1E antagonist -5 and HTR1E agonist -1.
Screening O=S(=O)(NCCCN1CCN(c2ccccc2F)CC1)c1cccc2cccnc12 returned S1P3 ag 0, 5-HT1A blocker 40, S1P1 ag pot 23, 5HT1a ag 6, HTR1E antagonist -5 and HTR1E agonist 9.1*.
